Results on one compound are retold here after paper PMC9392492 (International Journal of Nanomedicine, 2022).

Common to all, as to format: in vivo
Assay [1] deals with formalin-induced nociception in mice. Briefly: Formalin test. Conditions: formalin 15 min after i.g. administration; RJ-III 0.10 mg/kg, aspirin 200 mg/kg. In a few lines: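 Fasted ICR mice, n = 10 per group, were dosed i.g. with free or SLN-formulated test compound (0.10 mg/kg), aspirin (200 mg/kg) or saline. Then 25 μL of 2.5% formalin was injected s.c. into the left hind paw at 15 or 45 min post-dose, in separate experiments. Licking/biting time (s) was scored at 0–5 min (phase I) and 15–30 min (phase II).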

Assay [2] relates to acetic acid-induced writhing in mice. The assay is described as follows: Acetic acid writhing test. Particulars: i.g.; RJ-III 0.10 mg/kg, aspirin 200 mg/kg. In a few lines: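 Fasted ICR mice (18–22 g, both sexes), n = 10 per group, received free or SLN-formulated test compound (0.10 mg/kg), aspirin (200 mg/kg) or 0.9% saline, all i.g. Then 0.8% acetic acid (10 mL/kg, i.p.) was injected at 15 or 45 min post-dose, in two separate experiments. Abdominal contortions and hind-paw extensions were counted for 30 min.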
On the technique in general: An intraperitoneal irritant provokes the stretching counted in writhing tests.

In assay [3] the test system is hot-plate nociception in mice. The assay is described as follows: Hot plate test. Particulars: RJ-III 0.2 mg/kg, aspirin 300 mg/kg. The gist of the method:
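Baseline latency (paw lick or jump) on a 53 ± 0.5°C plate was taken three times, 15 min apart. Mice under 5 s or over 30 s were excluded. Fasted ICR mice (n = 10) then received free or SLN-formulated test compound (0.20 mg/kg), aspirin or saline, all i.g. Latency was re-measured at 15 and 45 min, with a 30 s cutoff.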
Background: Hot-plate and tail-flick tests time the reaction to a heat stimulus.

For the compound `CC(=O)Oc1ccccc1C(=O)O` [aspirin], in assay [1], the “phase I response (licking time) vs normal saline” value is “no effects” and the “phase II response (licking time) vs normal saline” value is given as “suppressed behavioral responses”. Besides, the “change in number of writhes between 15 and 45 min” value in assay [2] is given as “statistically increases”. Also, in assay [3] (15 min after i.g. administration), the “latency time compared to pretreatment” value was “increased the latency time”. The “antinociception relative to pretreatment” value in assay [3] (45 min after i.g. administration) is given as “no significant analgesic effect”.
